Activity calls are given as the source filed them. The rule behind the calls is not given here.
Experiments:
SH-SY5Y [1] = assay: Cytotoxicity against human SH-SY5Y cells assessed as reduction in cell viability pretreated with SFN followed by compound treatment by MUH reagent based spectrophotometric analysis; assay type: functional
SH-SY5Y [2] = assay: Induction of apoptosis in human SH-SY5Y cells assessed as increase in caspase-3 activity at 10 uM incubated for 72 hrs by colorimetric assay relative to control; assay type: functional
Procedure, shortened: (§1)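 Cells treated 72 h, collected, PBS-rinsed, lysed on ice 10 min; protein quantified by Bradford. Lysates incubated 2 h at 37 °C with 2× reaction buffer containing 10 mM dithiothreitol and DEVD-pNA caspase-3 substrate. Free pNA read by absorbance at 405 nm; activity expressed as fold over untreated cells. At least 3 independent experiments.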

[3] = target: Histone deacetylase (Homo sapiens) (UniProt Q13547+O15379+Q9UBN7+Q92769+Q9UQL6+Q8WUI4+Q9BY41+Q96DB2+P56524+Q9UKV0+Q969S8); assay: Inhibition of HDAC in human SH-SY5Y cells assessed as hyperacetylation of histone H2/H3 at 5 uM incubated for 6 hrs by western blot analysis; assay type: cell-based
Procedure, shortened: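 SH-SY5Y seeded at 20 × 10⁴ cells/cm², after 48 h given 5 μM compound or vehicle for 6 h. Nuclei isolated, histones acid-extracted (0.4 N H2SO4, 4 °C 1 h), acetone-precipitated, run on 15% gel and blotted with anti-acetyl-lysine antibody, ECL detection; densitometry normalized to H1.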

SH-SY5Y [4] = assay: Induction of cell cycle arrest in human SH-SY5Y cells assessed as proportion of cells at sub-G1 phase at 10 uM incubated for 72 hrs by propidium iodide staining based flow cytometry (reference value: 5.56%)
SH-SY5Y [5] = assay: Induction of apoptosis in human SH-SY5Y cells assessed as increase in PARP cleavage by measuring decrease in PARP protein expression at 1 uM incubated for 72 hrs by flow cytometry relative to control; assay type: functional; parameters: scale not given: the % may be the effect or the level left
Procedure, shortened: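 SH-SY5Y cells, cultured in DMEM with 10% FBS at 37 °C and 5% CO2, were treated for 72 h. Cells were fixed in 4% paraformaldehyde and permeabilized with 90% cold methanol. They were stained with anti-PARP (1:100) and then an Alexa Fluor 488 secondary (1:200). Mean fluorescence intensity was read by flow cytometry and expressed as fold change versus control cells.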

SH-SY5Y [6] = assay: Induction of apoptosis in human SH-SY5Y cells assessed as increase in caspase-3 activity at 1 uM incubated for 72 hrs by colorimetric assay relative to control; assay type: functional; procedure, shortened: as §1
SH-SY5Y [7] = assay: Cytotoxicity against human SH-SY5Y cells assessed as reduction in cell viability at 1 uM pretreated with antioxidant, NAC for 1 hr followed by incubation with drug for 24 hrs by MUH reagent based spectrophotometric analysis; assay type: functional
Procedure, shortened: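 SH-SY5Y pretreated 1 h with 2 mM NAC, then exposed to compound at 1 or 10 μM for 24 h. Viability read by MUH hydrolysis (0.01 mg/mL, 30 min, 37 °C; ex 330/em 450 nm) as percent of untreated cells; two-way ANOVA with Tukey post hoc.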

SH-SY5Y [8] = assay: Induction of cell cycle arrest in human SH-SY5Y cells assessed as proportion of cells at sub-G1 phase at 1 uM incubated for 72 hrs by propidium iodide staining based flow cytometry (reference value: 5.56%)
SH-SY5Y [9] = assay: Neuroprotective activity against H2O2-induced cytotoxicity in human SH-SY5Y cells assessed as increase in cell viability at 1 to 50 uM pretreated for 24 hrs followed by incubation for 1 hr with H2O2 and incubated in drug-free medium for 22 hrs by MUH reagent based spectrophotometric analysis; assay type: functional; conditions: dose 1-50 µM, time 25.0 hrs
Procedure, shortened: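 SH-SY5Y pretreated 24 h with 1, 10 or 50 μM compound, exposed 1 h to H2O2, then 22 h recovery in drug-free complete medium. H2O2 level printed as 300 μM in methods but 600 μM in figure legend. Viability by MUH fluorescence (ex 330/em 450 nm) vs untreated cells; one-way ANOVA, Tukey.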

Neurosphere [10] = assay: Neuroprotective activity against C57BL/6N mouse neurosphere assessed as increase in NPCs spontaneous differentiation by measuring Olig2-positive cells at 2.5 to 5 uM measured after 7 days by immunofluorescence analysis; assay type: functional, tissue-based; conditions: dose 2.5-5 µM, time 7.0 day
Procedure, shortened: (§2)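 Thirty 7-day neurospheres plated on Matrigel-coated coverslips with 2.5 or 5 μM compound or DMSO, differentiated 7 days, fixed in 4% PFA, immunostained for Nestin, DCX, Olig2 or GFAP with Alexa 555 secondaries, DAPI counterstain. Intensity index = marker-positive intensity / total DAPI intensity; mean ± SD of 3 fields per condition.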

SH-SY5Y [11] = assay: Cytotoxicity against human SH-SY5Y cells assessed as cell viability at 100 uM incubated for 24 to 72 hrs by MUH reagent based spectrophotometric analysis; assay type: functional; conditions: time 24-72 hrs, read-out: Activity
Procedure, shortened: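 SH-SY5Y in DMEM/10% FBS seeded 0.75 × 10⁴ cells/well, after 24 h treated with 0.1–100 μM for 24, 48 or 72 h. Washed, incubated with MUH 0.01 mg/mL in PBS 30 min at 37 °C in the dark; fluorescence ex 330/em 450 nm, normalized to untreated cells. IC50 by nonlinear regression, log(inhibitor) vs normalized response.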

Neurosphere [12] = assay: Neuroprotective activity against C57BL/6N mouse neurosphere assessed as effect on neurospheres size at 2.5 to 5 uM measured after 7 days by bright field microscopy; assay type: functional, tissue-based; conditions: dose 2.5-5 µM, time 7.0 day
Procedure, shortened: (§3)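 Neurospheres from sub-ventricular zone of 8-month-old male C57BL/6N mice, dissociated with Accutase, plated as single cells 5 × 10³/well in suspension in EGF/FGF2/N2/B27 medium with 2.5–50 μM compound or DMSO for 7 days. Daily brightfield live imaging; sphere count and total area per image, aggregates >400 μm² only.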

SH-SY5Y [13] = assay: Potentiation of H2O2-induced cytotoxicity in human SH-SY5Y cells assessed as cell viability at 50 uM pretreated for 24 hrs followed by incubation for 1 hr with H2O2 and incubated in drug-free medium for 22 hrs by MUH reagent based spectrophotometric analysis (reference value: 50.8%); assay type: functional; conditions: time 25 hrs, read-out: Activity
Neurosphere [14] = assay: Toxicity against C57BL/6N mouse neurosphere at 25 to 50 uM measured after 7 days by bright filed microscopy; assay type: tissue-based; conditions: in vitro, 168 h; procedure, shortened: as §3
[15] = Cytotoxicity against human HepG2 cells assessed as reduction in cell viability incubated for 24 hrs by MTT assay; assay type: toxicity, cell-based
Procedure, shortened: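 HepG2 in MEM with 10% FBS, plated 1.5 × 10⁴ cells/well; after 24 h exposed to 0.010–100 μM compound or vehicle for 24 h. MTT (0.2 mg/mL in PBS) for 2 h at 37 °C, formazan dissolved in DMSO, absorbance at 570 nm. Viability relative to vehicle controls, mean ± SD, n = 4.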

Neurosphere [16] = assay: Neuroprotective activity against C57BL/6N mouse neurosphere assessed as increase in NPCs spontaneous differentiation by measuring decrease in Nestin-positive cells at 2.5 to 5 uM measured after 7 days by immunofluorescence analysis; assay type: functional, cell-based; conditions: dose 2.5-5 µM, time 7.0 day; procedure, shortened: as §2
Neurosphere [17] = assay: Neuroprotective activity against C57BL/6N mouse neurosphere assessed as increase in NPCs spontaneous differentiation by measuring increase in DCX-positive cells at 2.5 to 5 uM measured after 7 days by immunofluorescence analysis; assay type: functional, cell-based; conditions: dose 2.5-5 µM, time 7.0 day; procedure, shortened: as §2

| SMILES | Activity (SH-SY5Y [1]) | fold change (FC) (SH-SY5Y [2]) | inhibition [3] | Activity (SH-SY5Y [4]) [%] | Activity (SH-SY5Y [5]) [%] | fold change (FC) (SH-SY5Y [6]) | Activity (SH-SY5Y [7]) | Activity (SH-SY5Y [8]) [%] | Activity (SH-SY5Y [9]) | Activity (Neurosphere [10]) | viability at 100 µM (SH-SY5Y [11]) [%] | Activity (Neurosphere [12]) | viability at 50 µM (SH-SY5Y [13]) [%] | Activity (Neurosphere [14]) | IC50 at 24 h [15] [µM] | Activity (Neurosphere [16]) | Activity (Neurosphere [17]) |
| --- | --- | --- | --- | --- | --- | --- | --- | --- | --- | --- | --- | --- | --- | --- | --- | --- | --- |
| CC1=C(NCc2ccc(C(=O)Nc3ccccc3N)cc2)C(=O)c2ccccc2C1=O | Active | 1.7 | Active | 42.32 | 44.81 | 1.2 | inactive | 28.03 | – | – | – | – | – | – | – | – | – |
| CC1=C(NCCCCNC(=O)CS)C(=O)c2ccccc2C1=O | – | – | – | – | – | – | – | – | inactive | inactive | 70 | inactive | 28.2 | Toxic | 25.5 | Active | Active |
